Measurements as given in PubChem BioAssay AID504483 (The Scripps Research Institute Molecular Screening Center, 2011).
Activity calls are given as the source filed them.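 The calls were made as follows: active = inhibition of the enzyme at or above 50% at 0.1 µM compound; inactive = the rest.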

Biological target: Platelet-activating factor acetylhydrolase (Mus musculus) (UniProt Q60963)
Assay: murine plasma PAF acetylhydrolase inhibitors – cell lysate, gel-based competitive ABPP, COS-7 proteome, fluorescence, selectivity assay for PAFAH2 inhibitor project, late-stage follow-up (AID 504483)
Conditions: murine pPAFAH, gel ABPP FP-Rh, at 1 µM (top of the series)
How it was run: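 Material: soluble COS-7 proteome expressing murine pPAFAH; medium: DPBS buffer; probe or stimulus: FP-Rh, 2 µM final; timing: compound 30 min at 25 °C, FP-Rh 30 min; technique: gel ABPP, in-gel fluorescence band density; control set: DMSO-only high, blank-gel background low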

Platelet-activating factor acetylhydrolase (Mus musculus), sequence (Q60963 whole entry, looked up): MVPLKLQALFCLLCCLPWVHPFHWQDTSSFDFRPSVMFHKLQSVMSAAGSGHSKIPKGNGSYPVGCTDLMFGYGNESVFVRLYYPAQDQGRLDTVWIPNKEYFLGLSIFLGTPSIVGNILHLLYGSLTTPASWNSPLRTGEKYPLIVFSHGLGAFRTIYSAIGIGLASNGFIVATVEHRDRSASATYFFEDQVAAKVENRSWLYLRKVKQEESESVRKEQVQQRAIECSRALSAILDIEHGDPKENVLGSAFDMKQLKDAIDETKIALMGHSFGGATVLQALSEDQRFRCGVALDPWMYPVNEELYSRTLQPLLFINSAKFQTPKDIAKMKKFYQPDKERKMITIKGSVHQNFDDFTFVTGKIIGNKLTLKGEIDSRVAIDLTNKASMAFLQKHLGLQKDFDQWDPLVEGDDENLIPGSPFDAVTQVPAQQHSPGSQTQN

inhibition: 85% (inactive)
Structure (SMILES): O=C(N1CCCC1)n1ncc(-c2ccc(-c3ccccc3)cc2)n1
